From ChEMBL document CHEMBL3621107, “Ring fusion strategy for synthesis and lead optimization of sulfur-substituted anthra[1,2-c][1,2,5]thiadiazole-6,11-dione derivatives as promising scaffold of antitumor agents” (Eur J Med Chem, 2015)

What was measured:
Type in all cases: functional
Malme-3M = assay: Cytotoxicity against human MALME-3M cells assessed as cell growth at 10 uM after 48 hrs by SRB assay relative to control; conditions: read-out: Activity
Outline: (§1)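 First-stage NCI-60 screen by the NCI Developmental Therapeutics Program. Each compound was tested once at a single concentration of 10 μM against the 60-cell-line panel. Growth percentage was reported for each cell line.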

SK-MEL-28 = assay: Cytotoxicity against human SK-MEL-28 cells assessed as cell growth at 10 uM after 48 hrs by SRB assay relative to control; conditions: SK-MEL-28, 48 h, read-out: Activity
Outline: (§2)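 First-stage NCI DTP one-dose screen against the 60 human tumour cell line panel. Compounds were tested at a single 10 μM level, and results are given as growth percentage.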

SK-MEL-5 = assay: Cytotoxicity against human SK-MEL-5 cells assessed as cell growth at 10 uM after 48 hrs by SRB assay relative to control; conditions: SK-MEL-5, 48 h, read-out: Activity; outline: as §2
UACC-62 = assay: Cytotoxicity against human UACC62 cells assessed as cell growth at 10 uM after 48 hrs by SRB assay relative to control; conditions: UACC-62, 48 h, read-out: Activity
Outline: (§3)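 NCI-60 one-dose screen run by NCI DTP: each cell line exposed to a single 10 µM dose, and percentage growth recorded against untreated growth.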

IGROV-1 = assay: Cytotoxicity against human IGROV1 cells assessed as cell growth at 10 uM after 48 hrs by SRB assay relative to control; conditions: IGROV-1, 48 h, read-out: Activity; outline: as §1
OVCAR-3 = assay: Cytotoxicity against human OVCAR3 cells assessed as cell growth at 10 uM after 48 hrs by SRB assay relative to control; conditions: OVCAR-3, 48 h, read-out: Activity; outline: as §2
OVCAR-8 = assay: Cytotoxicity against human OVCAR8 cells assessed as cell growth at 10 uM after 48 hrs by SRB assay relative to control; conditions: OVCAR-8, 48 h, read-out: Activity; outline: as §2
CAKI-1 = assay: Cytotoxicity against human Caki1 cells assessed as cell growth at 10 uM after 48 hrs by SRB assay relative to control; conditions: CAKI-1, 48 h, read-out: Activity; outline: as §1
RXF 393 = assay: Cytotoxicity against human RXF393 cells assessed as cell growth at 10 uM after 48 hrs by SRB assay relative to control; conditions: RXF 393, 48 h, read-out: Activity; outline: as §2
SN12C = assay: Cytotoxicity against human SN12C cells assessed as cell growth at 10 uM after 48 hrs by SRB assay relative to control; conditions: read-out: Activity; outline: as §2
TK-10 = assay: Cytotoxicity against human TK10 cells assessed as cell growth at 10 uM after 48 hrs by SRB assay relative to control; conditions: TK-10, 48 h, read-out: Activity; outline: as §3
UO-31 = assay: Cytotoxicity against human UO31 cells assessed as cell growth at 10 uM after 48 hrs by SRB assay relative to control; conditions: UO-31, 48 h, read-out: Activity; outline: as §3
DU-145 = assay: Cytotoxicity against human DU145 cells assessed as cell growth at 10 uM after 48 hrs by SRB assay relative to control; conditions: DU-145, 48 h, read-out: Activity; outline: as §1
MCF7 = assay: Cytotoxicity against human MCF7 cells assessed as cell growth at 10 uM after 48 hrs by SRB assay relative to control; conditions: MCF7, 48 h, read-out: Activity; outline: as §1
BT-549 = assay: Cytotoxicity against human BT549 cells assessed as cell growth at 10 uM after 48 hrs by SRB assay relative to control; conditions: BT-549, 48 h, read-out: Activity; outline: as §1
K562 = assay: Cytotoxicity against human K562 cells assessed as cell growth at 10 uM after 48 hrs by SRB assay relative to control; conditions: K562, 48 h, read-out: Activity; outline: as §1
RPMI-8226 = assay: Cytotoxicity against human RPMI8226 cells assessed as cell growth at 10 uM after 48 hrs by SRB assay relative to control; conditions: RPMI-8226, 48 h, read-out: Activity; outline: as §2
SR = assay: Cytotoxicity against human SR cells assessed as cell growth at 10 uM after 48 hrs by SRB assay relative to control; conditions: read-out: Activity; outline: as §3
HOP-92 = assay: Cytotoxicity against human HOP92 cells assessed as cell growth at 10 uM after 48 hrs by SRB assay relative to control; conditions: HOP-92, 48 h, read-out: Activity; outline: as §1
NCI-H23 = assay: Cytotoxicity against human NCI-H23 cells assessed as cell growth at 10 uM after 48 hrs by SRB assay relative to control; conditions: NCI-H23, 48 h, read-out: Activity; outline: as §2
NCI-H460 = assay: Cytotoxicity against human NCI-H460 cells assessed as cell growth at 10 uM after 48 hrs by SRB assay relative to control; conditions: NCI-H460, 48 h, read-out: Activity; outline: as §2
COLO 205 = assay: Cytotoxicity against human COLO205 cells assessed as cell growth at 10 uM after 48 hrs by SRB assay relative to control; conditions: COLO 205, 48 h, read-out: Activity; outline: as §1
HCC 2998 = assay: Cytotoxicity against human HCC2998 cells assessed as cell growth at 10 uM after 48 hrs by SRB assay relative to control; conditions: HCC 2998, 48 h, read-out: Activity; outline: as §1
HCT-116 = assay: Cytotoxicity against human HCT116 cells assessed as cell growth at 10 uM after 48 hrs by SRB assay relative to control; conditions: HCT-116, 48 h, read-out: Activity; outline: as §1
HT-29 = assay: Cytotoxicity against human HT-29 cells assessed as cell growth at 10 uM after 48 hrs by SRB assay relative to control; conditions: HT-29, 48 h, read-out: Activity; outline: as §1
SF-268 = assay: Cytotoxicity against human SF268 cells assessed as cell growth at 10 uM after 48 hrs by SRB assay relative to control; conditions: SF-268, 48 h, read-out: Activity; outline: as §2
SNB-75 = assay: Cytotoxicity against human SNB75 cells assessed as cell growth at 10 uM after 48 hrs by SRB assay relative to control; conditions: SNB-75, 48 h, read-out: Activity; outline: as §3
U-251 = assay: Cytotoxicity against human U251 cells assessed as cell growth at 10 uM after 48 hrs by SRB assay relative to control; conditions: U-251, 48 h, read-out: Activity; outline: as §3
LOX IMVI = assay: Cytotoxicity against human LOXIMVI cells assessed as cell growth at 10 uM after 48 hrs by SRB assay relative to control; conditions: read-out: Activity; outline: as §1

Structure (SMILES)	growth at 10 µM (Malme-3M) [%]	growth at 10 µM (SK-MEL-28) [%]	growth at 10 µM (SK-MEL-5) [%]	growth at 10 µM (UACC-62) [%]	growth at 10 µM (IGROV-1) [%]	growth at 10 µM (OVCAR-3) [%]	growth at 10 µM (OVCAR-8) [%]	growth at 10 µM (CAKI-1) [%]	growth at 10 µM (RXF 393) [%]	growth at 10 µM (SN12C) [%]	growth at 10 µM (TK-10) [%]	growth at 10 µM (UO-31) [%]	growth at 10 µM (DU-145) [%]	growth at 10 µM (MCF7) [%]	growth at 10 µM (BT-549) [%]	growth at 10 µM (K562) [%]	growth at 10 µM (RPMI-8226) [%]	growth at 10 µM (SR) [%]	growth at 10 µM (HOP-92) [%]	growth at 10 µM (NCI-H23) [%]	other results
CSc1ccc(Sc2cc3c(c4nsnc24)C(=O)c2ccccc2C3=O)cc1	105	120	101	111	95.7	103	97.4	99.4	107	98	128	67.6	101	82.9	108	67.5	88.6	96.3	4.31	81.5	growth at 10 µM (NCI-H460): 106%; growth at 10 µM (COLO 205): 117%; growth at 10 µM (HCC 2998): 111%; growth at 10 µM (HCT-116): 102%; growth at 10 µM (HT-29): 102%; growth at 10 µM (SF-268): 89.7%; growth at 10 µM (SNB-75): 75.1%; growth at 10 µM (U-251): 104%; growth at 10 µM (LOX IMVI): 69%
Cc1cc(C)cc(Sc2cc3c(c4nsnc24)C(=O)c2ccccc2C3=O)c1	102	112	107	103	96.7	118	92.2	91	112	105	132	69.1	122	75.8	95.1	75.6	89.1	78.4	93.5	90.4	growth at 10 µM (NCI-H460): 105%; growth at 10 µM (COLO 205): 106%; growth at 10 µM (HCC 2998): 109%; growth at 10 µM (HCT-116): 92.3%; growth at 10 µM (HT-29): 105%; growth at 10 µM (SF-268): 108%; growth at 10 µM (SNB-75): 80.6%; growth at 10 µM (U-251): 108%; growth at 10 µM (LOX IMVI): 90.2%
Cc1ccccc1Sc1cc2c(c3nsnc13)C(=O)c1ccccc1C2=O	96.8	106	87.5	90.7	80.1	5.3	76.3	81.5	95.9	86	123	62.1	102	66.1	95.3	32.3	48.6	23	89.9	53.2	growth at 10 µM (NCI-H460): 88.9%; growth at 10 µM (COLO 205): 99.2%; growth at 10 µM (HCC 2998): 124%; growth at 10 µM (HCT-116): 92.2%; growth at 10 µM (HT-29): 104%; growth at 10 µM (SF-268): 74.7%; growth at 10 µM (SNB-75): 76.3%; growth at 10 µM (U-251): 62.4%; growth at 10 µM (LOX IMVI): 30%
